The record followed here is ChEMBL document CHEMBL1240484, “New 4H-chromen-4-one and 2H-chromene derivatives as anti-picornavirus capsid-binders” (Bioorg Med Chem, 2010).

Data set [1] can be described thus: Therapeutic index, ratio of TC50 for human HeLa cells to IC50 for HRV 1B. It counts as cell-based. The note with it: read-out: TI. The gist of the method:
(§1)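 Therapeutic index calculated as TC50 for HeLa cells (XTT, 3 days) divided by IC50 for plaque reduction of HRV 14 or HRV 1B in HeLa cells.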

The subject of data set [2] is rhinovirus B14. The data set is described as follows: Antiviral activity against Human rhinovirus 14 infected in human HeLa cells at maximum non-cytotoxic concentration after 3 days by plaque reduction assay. Format: functional. The gist of the method: (§2)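 HeLa monolayers infected with ATCC HRV 14 or 1B at about 100 plaques per well, 1 h adsorption at 33 °C. Inoculum removed, then plaque overlay with fourfold drug dilutions from the MNTC. Three days at 33 °C, neutral red (0.2 mg/mL, PBS pH 7.4) staining and plaque count, triplicate wells. IC50 from log dose vs % reduction relative to mock-treated control. Otherwise % inhibition at MNTC is reported.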
A general note: Plaques are areas of infected cells; plaque reduction assays count them against a control.

In data set [3] the test system is Enterovirus A71. Briefly: Antiviral activity against Human enterovirus 71 infected in human Hep2 cells after 2 days by plaque reduction assay. Conditions: for IC50: Enterovirus A, HEp-2, 48 h; for Activity: HEp-2. Format: functional, organism-based. In a few lines: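 Inoculum removed, then plaque overlay with fourfold drug dilutions starting from the MNTC. Two days at 37 °C, neutral red (0.2 mg/mL in PBS pH 7.4) staining, plaques counted, triplicate wells. IC50 taken from log dose vs % plaque reduction.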

Data set [4] relates to rhinovirus A1B. Briefly: Antiviral activity against Human rhinovirus 1B infected in human HeLa cells after 3 days by plaque reduction assay. It counts as functional, organism-based. The note with it: for IC50: Rhinovirus A, 72 h. The gist of the method: as §2
Data set [5] is described as follows: Cytotoxicity against human HeLa cells assessed as maximum non-cytotoxic concentration after 3 days by XTT assay. Format: cell-based. In a few lines: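 HeLa cells seeded at 2 × 10³ per well with twofold compound dilutions from the maximum soluble concentration, quadruplicate wells, 37 °C in 5% CO2 for 3 days until controls were confluent. XTT added (final 0.15 mg/mL) for 4 h, absorbance read at 492 nm with 690 nm reference. Morphology also scored microscopically. […] MNTC is the highest dose with no toxicity or growth reduction.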
In general terms: Formazan colour is commonly taken as a measure of viable cells.

Data set [6] can be described thus: Cytotoxicity against human HeLa cells after 3 days by XTT assay. Format: cell-based. Conditions: read-out: TC50. The gist of the method:
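HeLa cells seeded at 2 × 10³ per well with twofold compound dilutions from the maximum soluble concentration, quadruplicate wells, 37 °C in 5% CO2 for 3 days until controls were confluent. Morphology also scored microscopically. MNTC is the highest dose with no toxicity or growth reduction.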

The subject of data set [7] is rhinovirus B14. The data set is described as follows: Antiviral activity against Human rhinovirus 14 infected in human HeLa cells after 3 days by plaque reduction assay. Format: functional, organism-based. Conditions: for IC50: Rhinovirus B, 72 h. In a few lines: as §2
Data set [8] is described as follows: Cytotoxicity against human Hep2 cells assessed as maximum non-cytotoxic concentration after 3 days by XTT assay. It counts as cell-based, HEp-2. In a few lines: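 Hep-2 cells grown in high-glucose DMEM, seeded at 2 × 10³ per well with twofold dilutions from the maximum soluble concentration, quadruplicate wells, 3 days at 37 °C in 5% CO2. XTT (final 0.15 mg/mL) for 4 h, read at 492/690 nm, plus microscopic scoring. MNTC is the highest dose causing no toxic effect or growth reduction.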

Data set [9] relates to Enterovirus A71. Briefly: Antiviral activity against Human enterovirus 71 infected in human Hep2 cells at maximum non-cytotoxic concentration […] by plaque reduction assay. It counts as functional, HEp-2.
Data set [10] concerns rhinovirus A1B. The data set is described as follows: Antiviral activity against Human rhinovirus 1B infected in human HeLa cells assessed as reduction of viral yeild at 20 uM treated immediately after virus infection measured 30 mins after washout by plaque reduction assay. Format: functional. On the set-up: scale not given: the % may be the effect or the level left. The gist of the method:
(§3)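 One-step growth of HRV 1B in confluent HeLa cells, multiplicity of five, attachment 1 h at 4 °C, then three PBS washes (time 0). Compound at 20 µM present throughout, during adsorption only, or added or removed at 0.5, 1, 2 or 4 h p.i. Incubation at 33 °C to 10 h p.i., three freeze-thaw cycles, supernatant titred by plaque assay on HeLa cells.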

The test system of data set [11] is rhinovirus A1B. Briefly: Antiviral activity against Human rhinovirus 1B infected in human HeLa cells assessed as reduction of viral yeild at 20 uM treated 30 mins after virus infection measured after 10 hrs by plaque reduction assay. It counts as functional. On the set-up: scale not given: the % may be the effect or the level left. The gist of the method: as §3

Data set [12] concerns rhinovirus A1B. Briefly: Antiviral activity against Human rhinovirus 1B infected in human HeLa cells assessed as reduction of viral yeild at 20 uM treated 1 hr before infection measured after 10 hrs by plaque reduction assay. Format: functional, organism-based. The gist of the method:
as §3

Data set [13] relates to rhinovirus A1B. Briefly: Antiviral activity against Human rhinovirus 1B infected in human HeLa cells assessed as virus stabilization at 20 uM at 56 degC after 1 hr by plaque reduction assay (reference value: 3.5 x 10^7 PFU/ml). Format: functional. The gist of the method:
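HRV 1B held with or without 20 µM compound for 1 h at 33 °C, then heated 20 min at 56 °C (pH 7.2) and chilled on ice. Serial 10-fold dilution and plaque titration on HeLa monolayers.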

Data set [14] can be described thus: Therapeutic index, ratio of TC50 for human HeLa cells to IC50 for HRV 14. Format: cell-based. The note with it: read-out: TI. In a few lines: as §1
The test system of data set [15] is rhinovirus A1B. The data set is described as follows: Antiviral activity against Human rhinovirus 1B infected in human HeLa cells assessed as reduction of viral yeild at 20 uM treated 2 to 4 hrs after virus infection measured after 10 hrs by plaque reduction assay. Format: functional, organism-based. In a few lines: as §3
The test system of data set [16] is rhinovirus A1B. The data set is described as follows: Antiviral activity against Human rhinovirus 1B infected in human HeLa cells assessed as reduction of viral yeild at 20 uM treated immediately after virus infection measured after 10 hrs by plaque reduction assay. It counts as functional. On the set-up: scale not given: the % may be the effect or the level left. In a few lines:
as §3

Data set [17] deals with rhinovirus A1B. The data set is described as follows: Antiviral activity against Human rhinovirus 1B infected in human HeLa cells assessed as reduction of viral yeild at 20 uM treated immediately after virus infection measured >1 hr after washout by plaque reduction assay. Format: functional, organism-based. In a few lines: as §3
Data set [18] deals with rhinovirus A1B. The data set is described as follows: Antiviral activity against Human rhinovirus 1B infected in human HeLa cells assessed as virus inactivation at 20 uM at 33 degC after 1 hr by plaque reduction assay (reference value: 2.86 x 10^7 PFU/ml).
In data set [19] the test system is rhinovirus A1B. Briefly: Antiviral activity against Human rhinovirus 1B infected in human HeLa cells assessed as reduction of viral yeild at 20 uM treated 1 hr after virus infection measured after 10 hrs by plaque reduction assay. Also noted: scale not given: the % may be the effect or the level left. It counts as functional. The gist of the method: as §3
Data set [20] deals with rhinovirus A1B. The data set is described as follows: Antiviral activity against Human rhinovirus 1B infected in human HeLa cells assessed as reduction of viral yeild at 20 uM after 1 hr by plaque reduction assay. Format: functional. Also noted: scale not given: the % may be the effect or the level left.
Data set [21] relates to rhinovirus A1B. The data set is described as follows: Antiviral activity against Human rhinovirus 1B infected in human HeLa cells assessed as inhibition of viral replication at 20 uM after 10 hrs by plaque reduction assay. On the set-up: scale not given: the % may be the effect or the level left. It counts as functional. The gist of the method: as §3

Molecules are shown by their SMILES. Calls of active or inactive are those of the source. No cut-off for these calls is given here.

Consider `Clc1ccc(/C=C/C=C/C2=Cc3cc(Cl)ccc3OC2)cc1`, for which, in data set [1], the selectivity ratio came out at 23.1. Further, the “inhibition (INH)” value stood at 12.8% with rhinovirus B14 [2] and 39.1% in the data set with Enterovirus A71 [9]. Moreover, the IC50 in the data set with Enterovirus A71 [3] is greater than 6.25 µM; in the data set with rhinovirus A1B [4], 0.54 µM; in the data set with rhinovirus B14 [7] it was greater than 6.25 µM. Further, the Activity entry in the data set on Enterovirus A71 [3], in the data set on rhinovirus A1B [4] and with rhinovirus B14 [7] was “Dose-dependent effect” throughout. The MNTC at 72 h in data set [5] and in [8] was 6.25 µM in each case. Further, the CC50 at 72 h in data set [6] is 12.5 µM.

For `Clc1ccc(/C=C/C=C/C2=Cc3ccccc3OC2)cc1`, in [1], the selectivity ratio came to 2. In addition, the “inhibition (INH)” value in the data set with rhinovirus B14 [2] amounted to 30.4%; with Enterovirus A71 [9], 32.9%. The IC50 was greater than 3.12 µM in the data set on Enterovirus A71 [3], 3.1 µM in the data set with rhinovirus A1B [4] and greater than 3.12 µM with rhinovirus B14 [7]. Moreover, the Activity result in the data set on Enterovirus A71 [3], in the data set on rhinovirus A1B [4] and in the data set on rhinovirus B14 [7] was “Dose-dependent effect” each time. The MNTC at 72 h in [5] and in data set [8] was 3.12 µM each time. Moreover, in data set [6], the CC50 at 72 h is 6.25 µM.

With `C1=C(/C=C/c2ccccc2)COc2ccccc21`, the Activity in the data set on rhinovirus A1B [10] is 91.8%; with rhinovirus A1B [11] it was 90%; with rhinovirus A1B [16] it was 91.4%; in the data set on Enterovirus A71 [3], “Dose-dependent effect”; in the data set on rhinovirus A1B [4], “Dose-dependent effect”; with rhinovirus A1B [19], 7.7%. The Activity in the data set with rhinovirus A1B [20] was 91.7%; in the data set on rhinovirus B14 [7], “Dose-dependent effect”; with rhinovirus A1B [21] it was 92%. In addition, the result in the data set on rhinovirus A1B [12] and in the data set on rhinovirus A1B [15] was inactive. Besides, the selectivity ratio in [1] amounted to 250; in [14] it was 36.2. The log10PFU/ml in the data set with rhinovirus A1B [13] was found to be 2.1. Further, in the data set on rhinovirus A1B [17], the result was Active. Moreover, the half-inhibitory concentration (IC50) with Enterovirus A71 [3] was greater than 12.5 µM; in the data set with rhinovirus A1B [4], 0.2 µM; in the data set on rhinovirus B14 [7] it was 1.38 µM. In the data set with rhinovirus A1B [18], the PFU/ml is 26600000. Further, the MNTC at 72 h in data set [5] came to 25 µM; in data set [8], 12.5 µM. Further, the CC50 at 72 h in data set [6] amounted to 50 µM. Also, the “inhibition (INH)” value in the data set on Enterovirus A71 [9] is 36.1%.

What is called IC50 is the midpoint of a concentration-inhibition curve.
